According to ChEMBL document CHEMBL3877308, “Design, synthesis and in vitro biological evaluation of oligopeptides targeting E. coli type I signal peptidase (LepB)” (Bioorg Med Chem, 2017):
pIC50: −log10 of the molar value. Converted amounts (≈) assume the structure as drawn.

How the values were obtained:
[1] = biological target: Signal peptidase I (Escherichia coli K-12) (UniProt P00803); experiment: Inhibition of full length Escherichia coli His6-tagged LepB expressed in Escherichia coli C43(DE3) at 100 uM using dabcyl-VEVGGTATAGAFSRPGLE-(EDANS) as substrate preincubated for 10 mins followed by substrate addition measured for 2 hrs by FRET assay relative to control
Procedure, shortened: (§1)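 Enzyme came from the membrane fraction, extracted with 1% reduced Triton X-100 and purified by metal-chelation chromatography in 0.5% detergent. FRET pair was dabcyl acceptor and EDANS donor. EcLepB (final about 50 nM) was pre-incubated with compound 10 min at 22 °C. Reaction was then run with 8 µM substrate, following the linear fluorescence increase at 22 °C for 2 h.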

Signal peptidase I = Signal peptidase I (Escherichia coli K-12, UniProt P00803); experiment: Inhibition of full length Escherichia coli His6-tagged LepB expressed in Escherichia coli C43(DE3) using dabcyl-VEVGGTATAGAFSRPGLE-(EDANS) as substrate preincubated for 10 mins followed by substrate addition measured for 2 hrs by FRET assay
Procedure, shortened: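 Enzyme extracted from the membrane fraction with 1% reduced Triton X-100 and purified by metal-chelation chromatography in 0.5% detergent. Enzyme (final ~50 nM) was pre-incubated with compound for 10 min at 22 °C. The linear rise in EDANS donor fluorescence (dabcyl acceptor) was then followed at 22 °C for 2 h. IC50 came from non-linear regression of sigmoidal rate-versus-concentration curves.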

[2] = biological target: Signal peptidase I (Escherichia coli K-12) (UniProt P00803); experiment: Inhibition of full length Escherichia coli His6-tagged LepB expressed in Escherichia coli C43(DE3) assessed as residual activity at 2.5 uM using dabcyl-VEVGGTATAGAFSRPGLE-(EDANS) as substrate preincubated for 10 mins followed by substrate addition measured for 2 hrs by FRET assay relative to control; procedure, shortened: as §1
[3] = biological target: Signal peptidase I (Escherichia coli K-12) (UniProt P00803); experiment: Inhibition of full length Escherichia coli His6-tagged LepB expressed in Escherichia coli C43(DE3) assessed as residual activity at 5 uM using dabcyl-VEVGGTATAGAFSRPGLE-(EDANS) as substrate preincubated for 10 mins followed by substrate addition measured for 2 hrs by FRET assay relative to control; procedure, shortened: as §1
[4] = biological target: Signal peptidase I (Escherichia coli K-12) (UniProt P00803); experiment: (§2) Inhibition of full length Escherichia coli His6-tagged LepB expressed in Escherichia coli C43(DE3) assessed as residual activity at 10 uM using dabcyl-VEVGGTATAGAFSRPGLE-(EDANS) as substrate preincubated for 10 mins followed by substrate addition measured for 2 hrs by FRET assay relative to control; procedure, shortened: as §1
[5] = biological target: Signal peptidase I (Escherichia coli K-12) (UniProt P00803); experiment: as §2, with “at 0.002” for “at 10”; procedure, shortened: as §1
[6] = biological target: Signal peptidase I (Escherichia coli K-12) (UniProt P00803); experiment: as §2, with “at 1.25” for “at 10”; procedure, shortened: as §1
[7] = biological target: Signal peptidase I (Escherichia coli K-12) (UniProt P00803); experiment: as §2, with “at 0.625” for “at 10”; procedure, shortened: as §1
[8] = biological target: Signal peptidase I (Escherichia coli K-12) (UniProt P00803); experiment: as §2, with “at 0.313” for “at 10”; procedure, shortened: as §1
[9] = biological target: Signal peptidase I (Escherichia coli K-12) (UniProt P00803); experiment: as §2, with “at 0.156” for “at 10”; procedure, shortened: as §1
[10] = biological target: Signal peptidase I (Escherichia coli K-12) (UniProt P00803); experiment: as §2, with “at 0.078” for “at 10”; procedure, shortened: as §1
[11] = biological target: Signal peptidase I (Escherichia coli K-12) (UniProt P00803); experiment: as §2, with “at 0.039” for “at 10”; procedure, shortened: as §1
[12] = biological target: Signal peptidase I (Escherichia coli K-12) (UniProt P00803); experiment: as §2, with “at 0.01” for “at 10”; procedure, shortened: as §1
Escherichia coli [13] = experiment: Antibacterial activity against wild type Escherichia coli ATCC 25922 after 16 to 20 hrs by broth microdilution assay; type: functional
Procedure, shortened: (§3)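 MIC by broth microdilution in cation-adjusted Mueller-Hinton II medium, following EUCAST and CLSI guidelines; panel of Gram-negative strains plus S. aureus ATCC 29213.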

Escherichia coli [14] = experiment: Antibacterial activity against Escherichia coli CH3130 harboring tolC deletion mutant after 16 to 20 hrs by broth microdilution assay; type: functional
Procedure, shortened: (§4)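 Broth microdilution MIC in cation-adjusted Mueller-Hinton II medium, following EUCAST and CLSI guidelines; tested on a panel of Gram-negative strains plus S. aureus ATCC 29213 (wild-type).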

Escherichia coli [15] = experiment: Antibacterial activity against Escherichia coli D22 harboring lpxC mutant after 16 to 20 hrs by broth microdilution assay; type: functional; procedure, shortened: as §4
Pseudomonas aeruginosa [16] = experiment: Antibacterial activity against wild type Pseudomonas aeruginosa PAO1 after 16 to 20 hrs by broth microdilution assay; type: functional; procedure, shortened: as §3
Pseudomonas aeruginosa [17] = experiment: Antibacterial activity against wild type Pseudomonas aeruginosa PAO750 harboring efflux defective mutant after 16 to 20 hrs by broth microdilution assay; type: functional; procedure, shortened: as §4
Klebsiella pneumoniae = experiment: Antibacterial activity against wild type Klebsiella pneumoniae […] after 16 to 20 hrs by broth microdilution assay; type: functional; procedure, shortened: as §3
Staphylococcus aureus = experiment: Antibacterial activity against wild type Staphylococcus aureus ATCC 29213 after 16 to 20 hrs by broth microdilution assay; type: functional; procedure, shortened: as §3
Acinetobacter baumannii = experiment: Antibacterial activity against wild type Acinetobacter baumannii ATCC 19606 after 16 to 20 hrs by broth microdilution assay; type: functional; procedure, shortened: as §3
[18] = Cytotoxicity against human HepG2 cells assessed as reduction in cell viability after 72 hrs by fluorescein diacetate dye based fluorometric microculture assay; type: toxicity
Procedure, shortened: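 FMCA on HepG2 cells read at 72 h. Survival index (%) is fluorescence in test wells as percent of control cultures, with blank values subtracted. IC50 was obtained by non-linear regression of log concentration-effect curves.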

[19] = Hemolytic activity against human RBC at 100 uM after 45 mins by spectrophotometric method relative to control; type: ADME, cell-based, Erythrocyte; settings: red blood cells (RBC), read-out: Activity
Procedure, shortened: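 Hemolysis was tested using red blood cells from heparinized human blood.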

[20] = biological target: Signal peptidase I (Escherichia coli K-12) (UniProt P00803); experiment: as §2, with “at 0.02” for “at 10”; procedure, shortened: as §1
[21] = biological target: Signal peptidase I (Escherichia coli K-12) (UniProt P00803); experiment: as §2, with “at 0.001” for “at 10”; procedure, shortened: as §1
[22] = biological target: Signal peptidase I (Escherichia coli K-12) (UniProt P00803); experiment: as §2, with “at 0.0005” for “at 10”; procedure, shortened: as §1

Chain of Signal peptidase I (Escherichia coli K-12) (P00803 whole entry): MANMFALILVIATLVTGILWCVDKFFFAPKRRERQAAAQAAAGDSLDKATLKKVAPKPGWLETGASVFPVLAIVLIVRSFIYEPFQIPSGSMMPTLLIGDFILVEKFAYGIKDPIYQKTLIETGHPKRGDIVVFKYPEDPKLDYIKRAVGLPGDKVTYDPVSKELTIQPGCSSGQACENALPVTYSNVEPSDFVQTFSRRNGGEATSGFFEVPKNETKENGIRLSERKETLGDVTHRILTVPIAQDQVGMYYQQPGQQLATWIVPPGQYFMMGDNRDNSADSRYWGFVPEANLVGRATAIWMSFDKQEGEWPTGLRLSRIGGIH
Chain of Signal peptidase I (P00803 whole entry): as above

**Q.** For `CC(=O)N1CCC[C@H]1C(=O)N[C@H](C(=O)N[C@@H](C)C(=O)N[C@@H](CC(N)=O)C(=O)N[C@@H](C)C(=O)C(=O)NCc1cccc2ccccc12)[C@H](C)O`, which inhibition [1] is on record?
**A.** 32.3%

**Q.** Which inhibition [1] does the source give for `CC(=O)N[C@@H](C)C(=O)N[C@@H](CC(N)=O)C(=O)N[C@@H](C)C(=O)C(=O)NC(C)(C)C` here?
**A.** 13.3%

**Q.** Which inhibition [1] does the source give for `CNC(=O)[C@@H]1CCCN1C(=O)[C@H](C)NC(=O)[C@H](CC(N)=O)NC(=O)[C@H](C)NC(=O)[C@@H](NC(=O)[C@@H]1CCCN1C(C)=O)[C@H](C)O` here?
**A.** 35.8%

**Q.** With `CC(=O)N[C@@H](C)C(=O)N[C@@H](CC(N)=O)C(=O)N[C@@H](C)C(=O)C(=O)NCc1cccc2ccccc12` as the compound, how does the inhibition [1] read?
**A.** 26.6%

**Q.** With `CC(=O)N1CCC[C@H]1C(=O)N[C@H](C(=O)N[C@@H](C)C(=O)N[C@@H](CC(N)=O)C(=O)N[C@@H](C)B1O[C@@H]2C[C@@H]3C[C@@H](C3(C)C)[C@]2(C)O1)C(C)O` (single isomer, unassigned) as the compound, how does the inhibition [1] read?
**A.** 26%

**Q.** With `CCCCc1ccc(-c2ccc(C(=O)N[C@@H](CCN)C(=O)N[C@H](C(=O)N[C@@H](C)C(=O)N[C@@H](CCCCN)C(=O)N[C@@H](C)B3O[C@@H]4C[C@@H]5C[C@@H](C5(C)C)[C@]4(C)O3)[C@H](C)O)cc2)cc1` as the compound, how does the pIC50 (Signal peptidase I) read?
**A.** 6.96

**Q.** What about the Activity [2] of the same compound?
**A.** 3.33%

**Q.** And the Activity [3]?
**A.** 0.501%

**Q.** And the Activity [4]?
**A.** -0.117%

**Q.** What about the Activity [5] of the same compound?
**A.** 98.2%

**Q.** And the Activity [6]?
**A.** 0.522%

**Q.** What about the Activity [7] of the same compound?
**A.** 6.98%

**Q.** And the Activity [8]?
**A.** 18.9%

**Q.** What about the Activity [9] of the same compound?
**A.** 25.3%

**Q.** What about the Activity [10] of the same compound?
**A.** 72.7%

**Q.** What about the Activity [11] of the same compound?
**A.** 80.2%

**Q.** What about the Activity [12] of the same compound?
**A.** 86.8%

**Q.** And the MIC (Escherichia coli [13])?
**A.** 8 µg/mL (≈ 9.3 µM)

**Q.** And the MIC (Escherichia coli [14])?
**A.** 4 µg/mL (≈ 4.65 µM)

**Q.** What about the MIC (Escherichia coli [15]) of the same compound?
**A.** 1 µg/mL (≈ 1.16 µM)

**Q.** And the MIC (Pseudomonas aeruginosa [16])?
**A.** 32 µg/mL (≈ 37.2 µM)

**Q.** What about the MIC (Pseudomonas aeruginosa [17]) of the same compound?
**A.** 8 µg/mL (≈ 9.3 µM)

**Q.** And the MIC (Klebsiella pneumoniae)?
**A.** 2 µg/mL (≈ 2.33 µM)

**Q.** And the MIC (Staphylococcus aureus)?
**A.** < 0.125 µg/mL

**Q.** What about the MIC (Acinetobacter baumannii) of the same compound?
**A.** 32 µg/mL (≈ 37.2 µM)

**Q.** And the IC50 at 72 h [18]?
**A.** 12.5 µM

**Q.** And the hemolysis at 0.75 h, 100 µM [19]?
**A.** 12.8%

**Q.** Which results are given for `CCCCCCc1ccc(-c2ccc(C(=O)N3CC(CN)C[C@H]3C(=O)N[C@H](C(=O)N[C@@H](C)C(=O)N[C@@H](CC(N)=O)C(=O)N[C@@H](C)B3O[C@@H]4C[C@@H]5C[C@@H](C5(C)C)[C@]4(C)O3)[C@H](C)O)cc2)cc1` (stereo partly specified)?
**A.** pIC50 (Signal peptidase I): 7.74; Activity [2]: 0.353%; Activity [3]: 4.04%; inhibition [1]: > 50%; Activity [4]: 3.93%; Activity [5]: 88.8%; Activity [6]: 0.881%; Activity [7]: 5.53%; Activity [9]: 6.31%; Activity [20]: 37.6%; Activity [12]: 81.6%; Activity [21]: 89.7%; Activity [22]: 99.3%; MIC (Escherichia coli [13]): 32 µg/mL (≈ 35.6 µM); MIC (Escherichia coli [14]): 4 µg/mL (≈ 4.44 µM); MIC (Escherichia coli [15]): 1 µg/mL (≈ 1.11 µM); MIC (Pseudomonas aeruginosa [16]): 64 µg/mL (≈ 71.1 µM); MIC (Pseudomonas aeruginosa [17]): 8 µg/mL (≈ 8.89 µM); MIC (Klebsiella pneumoniae): 16 µg/mL (≈ 17.8 µM); MIC (Staphylococcus aureus): 0.5 µg/mL (≈ 0.556 µM); MIC (Acinetobacter baumannii): 32 µg/mL (≈ 35.6 µM); IC50 at 72 h [18]: 18.6 µM; hemolysis at 0.75 h, 100 µM [19]: 5.7%

**Q.** With `CC(=O)N[C@@H](C)B1O[C@@H]2C[C@@H]3C[C@@H](C3(C)C)[C@]2(C)O1` as the compound, how does the inhibition [1] read?
**A.** 18%
